From PubChem BioAssay AID588736 (Vanderbilt Specialized Chemistry Center, 2011)
Activity calls are given as the source filed them.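 How the source made its calls: active means compound halving or more than doubling glutamate potency, or top glutamate response under 75% or over 125% of control; inactive means the rest.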

Molecular target: Metabotropic glutamate receptor 1 (Rattus norvegicus) (UniProt P23385)
Assay: mGlu1 agonist potency fold-shift by compound – calcium fluorescence, HEK293A cells, rat, selectivity assay for mGlu5 PAM project, profiling panel (AID 588736)
Conditions: glutamate CRC shift, at 10 µM; for Emax: measured here: glutamate Emax with compound; for Emin: measured here: glutamate Emin with compound, stronger effect = higher value
Procedure, shortened: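 Test system: HEK293A cells expressing rat mGlu1 receptor. Compound dosing: single 10 µM final test compound. Timing: compound added at 1.5 s, glutamate curve at 142 s. Measured by: Fluo4-AM calcium fluorescence. Control set: vehicle-treated glutamate curves as reference for maximal response.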

Metabotropic glutamate receptor 1 (Rattus norvegicus), sequence (P23385 whole entry, looked up): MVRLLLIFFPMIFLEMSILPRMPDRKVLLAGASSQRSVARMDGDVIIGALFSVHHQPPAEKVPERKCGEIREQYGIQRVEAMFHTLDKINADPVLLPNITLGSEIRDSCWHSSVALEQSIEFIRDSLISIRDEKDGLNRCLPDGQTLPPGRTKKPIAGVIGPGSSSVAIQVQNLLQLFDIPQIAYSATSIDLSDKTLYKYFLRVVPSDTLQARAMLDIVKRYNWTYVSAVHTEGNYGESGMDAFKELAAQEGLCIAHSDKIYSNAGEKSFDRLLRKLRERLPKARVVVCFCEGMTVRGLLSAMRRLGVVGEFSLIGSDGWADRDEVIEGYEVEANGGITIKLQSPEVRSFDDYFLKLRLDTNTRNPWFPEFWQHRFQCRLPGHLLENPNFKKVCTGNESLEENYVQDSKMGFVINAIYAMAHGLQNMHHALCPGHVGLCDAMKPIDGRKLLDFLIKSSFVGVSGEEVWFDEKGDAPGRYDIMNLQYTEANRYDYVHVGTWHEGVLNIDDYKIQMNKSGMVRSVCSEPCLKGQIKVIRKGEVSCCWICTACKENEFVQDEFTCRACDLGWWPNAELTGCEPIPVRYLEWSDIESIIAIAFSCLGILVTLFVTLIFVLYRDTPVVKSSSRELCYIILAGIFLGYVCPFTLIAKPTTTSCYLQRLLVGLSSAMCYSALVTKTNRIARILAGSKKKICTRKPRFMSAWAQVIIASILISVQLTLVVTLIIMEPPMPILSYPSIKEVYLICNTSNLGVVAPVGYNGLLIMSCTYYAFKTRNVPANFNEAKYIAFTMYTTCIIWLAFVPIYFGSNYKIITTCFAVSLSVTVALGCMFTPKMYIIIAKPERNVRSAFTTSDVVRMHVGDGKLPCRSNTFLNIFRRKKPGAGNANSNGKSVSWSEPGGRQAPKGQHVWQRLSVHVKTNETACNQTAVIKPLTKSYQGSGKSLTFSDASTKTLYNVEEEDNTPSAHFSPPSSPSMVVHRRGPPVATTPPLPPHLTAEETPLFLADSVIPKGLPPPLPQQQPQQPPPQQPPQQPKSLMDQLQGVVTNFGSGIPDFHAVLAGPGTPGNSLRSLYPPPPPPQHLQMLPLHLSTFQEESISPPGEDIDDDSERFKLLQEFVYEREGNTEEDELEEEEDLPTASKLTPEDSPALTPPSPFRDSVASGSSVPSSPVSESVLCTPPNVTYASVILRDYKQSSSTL

Row | SMILES | fold shift | Emax [%] | Emin [%]
1 | CC1(NC(=O)c2ccc(C#Cc3cccc(F)c3)cn2)COC1 | 0.93 (inactive) | 91 | 1
2 | C[C@@H](NC(=O)c1ccc(C#Cc2cccc(F)c2)cn1)C(C)(C)O | 1.43 (inactive) | 94 | 1
